# Results reported in ChEMBL document CHEMBL4613270, “Structure-Activity Relationship Study Enables the Discovery of a Novel Berberine Analogue as the RXRα Activator to Inhibit Colon Cancer” (J Med Chem, 2020).
# Activity calls are given as the source filed them. The rule behind the calls is not given here.
# Key:
# [1] = biological target: T1, Retinoic acid receptor RXR-alpha (Homo sapiens) (UniProt P19793); assay: Activation of RXRalpha in human SW620 cells assessed as […] in PCNA protein expression at 40 to 80 uM incubated for 15 hrs by Western blot analysis; assay type: cell-based; conditions: SW-620
# T1 sequence (whole entry): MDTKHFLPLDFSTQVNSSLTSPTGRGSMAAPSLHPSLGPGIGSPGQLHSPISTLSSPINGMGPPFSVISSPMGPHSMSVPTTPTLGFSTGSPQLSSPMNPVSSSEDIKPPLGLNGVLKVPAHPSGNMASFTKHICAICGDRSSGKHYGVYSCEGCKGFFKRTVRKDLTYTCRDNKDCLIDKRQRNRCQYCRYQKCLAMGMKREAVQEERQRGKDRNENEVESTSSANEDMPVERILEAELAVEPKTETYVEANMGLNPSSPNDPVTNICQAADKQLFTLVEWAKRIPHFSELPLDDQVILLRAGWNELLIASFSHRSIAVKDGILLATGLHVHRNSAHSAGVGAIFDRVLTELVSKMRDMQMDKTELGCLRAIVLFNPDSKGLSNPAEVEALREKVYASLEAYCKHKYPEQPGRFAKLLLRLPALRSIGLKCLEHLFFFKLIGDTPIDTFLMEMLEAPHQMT
# [2] = Hepatotoxicity in BALB/c mouse xenografted with human KM12C cells assessed as induction of hepatomegaly by measuring body weight ratio at 100 mg/kg, ig dosed daily for 15 days; assay type: toxicity, organism-based; conditions: in vivo, po, 360 h
# [3] = biological target: T1, Retinoic acid receptor RXR-alpha (Homo sapiens); assay: Activation of RXRalpha in human KM12C cells assessed as increase in p21 (WAF1/CIP1) protein expression at 25 to 50 uM incubated for 15 hrs in presence of RXRalpha shRNA by Western blot analysis; assay type: cell-based
# HCT-116 = assay: Inhibition of cell proliferation of human HCT116 cells at 30 to 60 uM incubated for 15 hrs by EdU assay; assay type: functional, cell-based
# Method in brief: (§1)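 Colon cancer cells treated for 15 h. Proliferation measured in 96-well plates using an EdU incorporation kit, with cells examined under a fluorescence microscope.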
# [4] = biological target: T1, Retinoic acid receptor RXR-alpha (Homo sapiens); assay: Activation of RXRalpha in human KM12C cells assessed as […] crease in p21 (WAF1/CIP1) mRNA expression at 25 to 50 uM incubated for 15 hrs in presence of RXRalpha shRNA by real-time PCR analysis; assay type: cell-based
# [5] = biological target: T1, Retinoic acid receptor RXR-alpha (Homo sapiens); assay: Activation of RXRalpha in human KM12C cells assessed as reduction in Cdc2 mRNA expression at 25 to 50 uM incubated for 15 hrs in presence of RXRalpha shRNA by real-time PCR analysis; assay type: cell-based
# [6] = biological target: T1, Retinoic acid receptor RXR-alpha (Homo sapiens); assay: Binding affinity to His-tagged RXRalpha LBD (unknown origin) expressed in Escherichia coli strain BL21 (DE3) at 200 uM by STD-NMR spectroscopy
# SW-620 = assay: Inhibition of cell proliferation of human SW620 cells at 40 to 80 uM incubated for 15 hrs by EdU assay; assay type: functional, cell-based; method in brief: as §1
# [7] = biological target: T1, Retinoic acid receptor RXR-alpha (Homo sapiens); assay: Activation of RXRalpha in human HCT116 cells assessed as increase transactivational activity on RXRE at 30 to 60 uM incubated for 15 hrs by luciferase reporter gene assay; assay type: cell-based; conditions: HCT-116
# Method in brief: (§2)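 Endogenous RXRα transactivation on an RXRE luciferase reporter, lipofection-transfected; compound added 20 h post-transfection for 15 h; lysis in passive lysis buffer at 4 °C, 1 h; firefly and Renilla luciferase activities read by dual-luciferase assay.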
# [8] = biological target: T1, Retinoic acid receptor RXR-alpha (Homo sapiens); assay: Activation of RXRalpha in human KM12C cells assessed as reduction in c-Myc protein expression at 25 to 50 uM incubated for 15 hrs in presence of RXRalpha shRNA by Western blot analysis; assay type: cell-based
# [9] = Hepatotoxicity in BALB/c mouse xenografted with human KM12C cells assessed as induction of hepatocellular morphology damage at 100 mg/kg, ig dosed daily for 15 days by H and E staining; assay type: toxicity, organism-based; conditions: in vivo, po, 360 h
# [10] = biological target: T1, Retinoic acid receptor RXR-alpha (Homo sapiens); assay: Activation of RXRalpha in human KM12C cells assessed as increase transactivational activity on RXRE at 25 to 50 uM incubated for 15 hrs by luciferase reporter gene assay; assay type: cell-based; method in brief: as §2
# [11] = biological target: T1, Retinoic acid receptor RXR-alpha (Homo sapiens); assay: Activation of RXRalpha in human SW620 cells assessed as increase transactivational activity on RXRE at 40 to 80 uM incubated for 15 hrs by luciferase reporter gene assay; assay type: cell-based; conditions: SW-620; method in brief: as §2
# [12] = biological target: T1, Retinoic acid receptor RXR-alpha (Homo sapiens); assay: Activation of RXRalpha in human KM12C cells assessed as reduction in c-Myc mRNA expression at 25 to 50 uM incubated for 15 hrs in presence of RXRalpha shRNA by real-time PCR analysis; assay type: cell-based
# KM12C = assay: Inhibition of cell proliferation of human KM12C cells at 25 to 50 uM incubated for 15 hrs by EdU assay; assay type: functional, cell-based
# Method in brief: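 KM12C cells grown in MEM with 10% FBS, penicillin/streptomycin, nonessential amino acids and vitamins at 37 °C, 5% CO2. Proliferation was scored with an EdU incorporation kit, and cells were examined under a fluorescence microscope.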
# [13] = Toxicity in human HIEC6 cells assessed a reduction in cell viability at 6.25 to 100 uM incubated for 15 hrs by MTT assay; assay type: cell-based
# Method in brief: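 HIEC-6 cells grown in MEM with 4% FBS, HEPES, GlutaMAX and 10 ng/mL EGF. MEF cells grown in DMEM high glucose with 10% FBS. Cells plated at 1×10⁴ per well and treated with a concentration series for 15 h. Viability read by MTT: 4 h at 37 °C, DMSO solubilization, absorbance at 570 nm.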
structure (smiles),measurement,setting,value
COc1ccc2c(c1)CC[n+]1cc3c(OC)cccc3cc1-2.[Cl-],Activity,[1],Active
same,Activity,[2],Non-Toxic
same,Activity,[3],inactive
same,inhibition,HCT-116,Active
same,Activity,[4],inactive
same,Activity,[5],inactive
same,Activity,[6],Active
same,inhibition,SW-620,Active
same,Activity,[7],Active
same,Activity,[8],inactive
same,Activity,[9],Non-Toxic
same,Activity,[10],Active
same,Activity,[11],Active
same,Activity,[12],inactive
same,inhibition,KM12C,Active
same,Activity,[13],Non-Toxic
